Source: paper PMC9924434 (International journal of pharmaceutics, 2023)

Tests used:
[1] = Solubility of DK-I-60-3 in lipid mixtures; format: physicochemical
How it was run: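 DSC on bulk and melted-then-solidified Softisan 154 and on Softisan 154–lecithin mixtures, blank or with 1.0% or 1.5% test compound. Crystallinity index = mixture enthalpy / untreated Softisan 154 enthalpy × 100. PLM: melted mixture dropped onto heated slide, covered, solidified quickly at room temperature, imaged at 400× with crossed polarizers and ¼λ plate. Triplicates, mean ± SD.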

[2] = ref Mitrović et al., 2021; cited from earlier work

## [2H]C([2H])([2H])Oc1ccc(-n2nc3c4ccc(OC([2H])([2H])[2H])cc4[nH]cc-3c2=O)cc1 [DK-I-60-3, 7-methoxy-d3-2-(4-methoxy-d3-phenyl)-2,5-dihydro-3Hpyrazolo[4,3-c]quinolin-3-one]
[1]; Softisan 154 + lecithin (30%) lipid mixture, by DSC and PLM
  saturation solubility of DK-I-60-3 in the lipid mixture: 1.0%
[1]; mixture of solid (Softisan 154) and liquid (medium chain triglycerides) lipid, preliminary studies
  DK-I-60-3 solubilized by the lipid matrix: < 0.5%
[2]
  solubility in common organic solvents: very slightly or slightly soluble
  solubility in water and oils commonly used for pharmaceutical formulations: practically insoluble
